The text below walks through data of ChEMBL document CHEMBL3351639, “Fluorinated analogues of marsanidine, a highly α2-AR/imidazoline I1 binding site-selective hypotensive agent. Synthesis and biological activities” (Eur J Med Chem, 2014).

Test [1] concerns the target T1, Alpha-2A adrenergic receptor (Homo sapiens, UniProt P08913).
T1 sequence (P08913 whole entry): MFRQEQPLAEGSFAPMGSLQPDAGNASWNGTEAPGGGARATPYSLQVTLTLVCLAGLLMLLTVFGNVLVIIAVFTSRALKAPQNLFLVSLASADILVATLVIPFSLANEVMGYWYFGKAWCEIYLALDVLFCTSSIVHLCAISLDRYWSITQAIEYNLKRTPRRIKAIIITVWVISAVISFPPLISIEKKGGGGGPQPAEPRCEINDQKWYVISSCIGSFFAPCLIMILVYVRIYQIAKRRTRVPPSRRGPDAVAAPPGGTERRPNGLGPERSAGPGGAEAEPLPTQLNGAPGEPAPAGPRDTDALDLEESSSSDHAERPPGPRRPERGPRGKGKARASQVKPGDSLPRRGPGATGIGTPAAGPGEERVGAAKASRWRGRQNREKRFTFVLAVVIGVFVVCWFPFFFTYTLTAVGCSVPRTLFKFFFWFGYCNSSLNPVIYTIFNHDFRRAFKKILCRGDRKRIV
The test can be described thus: Agonist activity at human alpha2A adrenoceptor expressed in CHO-K1 cells after 30 mins by [35S]GTPgammaS binding assay. The test is classed as functional, cell-based. The method in brief:
(§1)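 Membranes from CHO cells stably expressing human α2A-AR (5 µg protein) were incubated with 7 or 8 serial dilutions of compound and 0.1 nM [35S]GTPγS. Buffer: 25 mM Tris, 1 mM EDTA, 5 mM MgCl2, 20 mM NaCl, 1 µM GDP, 1 mM DTT, 30 µM ascorbic acid, pH 7.4. Incubation 30 min at RT, then vacuum filtration and scintillation counting. Run in duplicate, at least 3 repeats.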

For test [2], the target named is T2, Alpha-2C adrenergic receptor (Homo sapiens, UniProt P18825).
T2 sequence (P18825 whole entry): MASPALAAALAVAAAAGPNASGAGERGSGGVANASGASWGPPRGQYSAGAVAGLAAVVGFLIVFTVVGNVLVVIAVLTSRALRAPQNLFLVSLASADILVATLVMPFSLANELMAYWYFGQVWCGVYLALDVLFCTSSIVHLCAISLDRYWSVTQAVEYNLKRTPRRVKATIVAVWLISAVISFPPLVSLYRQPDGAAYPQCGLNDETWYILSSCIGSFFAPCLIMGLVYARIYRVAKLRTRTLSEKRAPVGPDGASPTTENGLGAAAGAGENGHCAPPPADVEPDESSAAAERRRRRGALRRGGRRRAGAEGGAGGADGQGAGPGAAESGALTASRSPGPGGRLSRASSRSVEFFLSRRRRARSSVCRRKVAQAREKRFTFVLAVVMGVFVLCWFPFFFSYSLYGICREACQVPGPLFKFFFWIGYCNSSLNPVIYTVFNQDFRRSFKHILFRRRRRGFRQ
The test can be described thus: Displacement of [3H]RS-79948-197 from human alpha2C adrenoceptor expressed in CHO-K1 cells after 45 mins by liquid scintillation counting. Type of test: cell-based. The method in brief:
(§2)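 Membranes from CHO-K1 cells stably expressing each human α2-AR subtype (6–10 µg protein). Used 0.2 nM [3H]RS-79948-197 and 8 serial dilutions of competitor in 50 mM potassium phosphate, pH 7.4. Non-specific binding defined with 100 µM oxymetazoline. Filtration, then scintillation counting. Run in duplicate, at least 3 repeats. One-site nonlinear fit; IC50 converted to Ki by Cheng-Prusoff.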
On the technique in general: Displacement assays read how much labelled ligand stays bound in the presence of the test substance.

Test [3] concerns the target T3, Alpha-2B adrenergic receptor (Homo sapiens, UniProt P18089).
T3 sequence (P18089 whole entry): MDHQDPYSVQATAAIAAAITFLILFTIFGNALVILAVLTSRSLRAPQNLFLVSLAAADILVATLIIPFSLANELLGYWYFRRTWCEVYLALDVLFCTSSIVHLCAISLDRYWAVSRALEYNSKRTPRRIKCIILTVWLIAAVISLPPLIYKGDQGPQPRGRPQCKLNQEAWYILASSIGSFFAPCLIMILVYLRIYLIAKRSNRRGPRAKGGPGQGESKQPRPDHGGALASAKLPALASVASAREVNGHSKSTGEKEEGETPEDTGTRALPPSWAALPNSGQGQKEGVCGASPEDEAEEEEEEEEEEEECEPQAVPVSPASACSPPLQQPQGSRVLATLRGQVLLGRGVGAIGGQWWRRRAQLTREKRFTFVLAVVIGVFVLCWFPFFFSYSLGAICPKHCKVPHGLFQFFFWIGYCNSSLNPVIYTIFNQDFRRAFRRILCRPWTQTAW
The test can be described thus: Displacement of [3H]RS-79948-197 from human alpha2B adrenoceptor expressed in CHO-K1 cells after 45 mins by liquid scintillation counting. The test is classed as cell-based. The method in brief:
as §2

Test [4] addresses T4, Alpha-2A adrenergic receptor (Homo sapiens) (UniProt P08913).
T4 sequence (whole entry): T1 sequence (P08913 whole entry)
The test can be described thus: Intrinsic activity at human alpha2A adrenoceptor expressed in CHO-K1 cells after 30 mins by [35S]GTPgammaS binding assay relative to norepinephrine. The test is classed as functional, cell-based. The method, boiled down: as §1

In turn, `Fc1ccc2cnn(N=C3NCCN3)c2c1` gave an EC50 in test [1] of 38.9 nM. Moreover, the Ki in test [2] came to 600 nM; in test [3] it was 72 nM. The same molecule returned an Intrinsic activity in test [4] of 5.2%.

`Fc1cccc2cnn(N=C3NCCN3)c12`: it took 200 nM to reach a half-maximal effect in test [1] (EC50). The values for the Ki in test [2] and in test [3] were 1200 nM and 158 nM, respectively. Also, in test [4], the Intrinsic activity came to 18%.

One may read the EC50 as the concentration needed to bring the measured effect to its halfway point. A higher EC50 goes with weaker potency. As usually defined, the Ki is a dissociation constant, usually derived from enzyme kinetics or from competition with a known ligand. Read a high Ki as lower affinity.
